From article PMC5033715 (International journal of toxicology, 2016)
Values joined by “and” are separate entries in the source; they are usually repeats but may differ in a detail not shown here. Identical values can stand only once. “Also recorded” adds a separate entry of the source. Like-named read-outs stand apart in the source and are kept apart here. Marks after values point to notes of the source that are not given here.

Experiments:
LANCL2 = conditions: cited from earlier work
[1] = Blood concentrations after single high dose; format: in vivo, rat
[2] = system: adult Sprague Dawley male rats; test: Single dose study; format: in vivo, rat; conditions: for tBILI, mean plasma: control 0.10; for ALT, mean plasma: control 39; for AST, mean plasma: control 69; for ALP, mean plasma: control 300
Method in brief: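 After a 12 h fast, rats received vehicle or one 500 mg/kg oral gavage. Separate satellite rats (3 treated, 4 control per time point) were euthanized with intraperitoneal pentobarbital 200 mg/kg at 2, 4, 8 and 14 days. Blood was run through a haematology and chemistry panel including ALT, AST, bilirubin, glucose, BUN, creatinine, electrolytes, cholesterol and proteins; group means are reported.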

mouse models of colitis = conditions: cited from earlier work
[3] = system: adult Sprague Dawley male rats; test: Repeated dose study; format: in vivo, rat; conditions: 80 mg/kg/day over 14 days
[4] = system: adult Sprague Dawley male rats; test: Repeated dose study; format: in vivo, rat; conditions: for O_REAR (rears during observation period), least squares means (95% confidence interval): 80 mg/kg/day
Method in brief: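 Male Sprague-Dawley rats (200–250 g) were housed 2 per cage on a reverse light cycle and fasted 12 h before dosing. They received vehicle or 80 mg/kg (20 mg/mL suspension) by oral gavage daily for 14 days, then 7 drug-free days; n=10, 8 at day 21. FOB ran at baseline (day −3/−4) and days 3, 7, 14 and 21. It covered quantal/categorical endpoints (Mantel-Haenszel chi-square, 2 blocks) and continuous endpoints (weight, temperature, rotarod, grip, foot splay) as mixed-model least-squares means.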

[5] = system: adult Sprague Dawley male rats; test: Single dose study; format: in vivo, rat
Method in brief: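 Rats were fasted 12 h, then given one oral gavage of vehicle or 500 mg/kg as a 100 mg/mL suspension; n=10. The functional observational battery was scored at baseline (day −3 or −4), 4 h, and days 1, 7 and 14. Quantal and categorical endpoints were compared by Fisher's exact test. Continuous endpoints (body weight, grip strength and others) were analysed by mixed model with rat as random effect, giving least-squares means per time point.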

[6] = system: adult Sprague Dawley male rats; test: Repeated dose study; format: in vivo, rat; conditions: 80 mg/kg/day for 14 days; days 4, 8, 14, 21
[7] = Pharmacokinetic experiment, single 80 mg/kg oral dose, plasma LC-MS/MS; format: in vivo, rat; conditions: for Geometric mean of plasma concentration (95% lower and upper confidence limits) / Plasma concentration, Median (minimum; maximum): n=3
Method in brief: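 Adult male Sprague-Dawley rats with indwelling jugular catheters, caged singly and acclimated 5 days, were fasted 12 h and given 80 mg/kg by oral gavage. Catheter blood was drawn at 0.5–48 hr, at least 3 rats per time point. EDTA plasma was acetonitrile-extracted with reserpine internal standard and assayed by LC-MS/MS (C18, duplicates; LLOQ 0.2 ng/ml). Median concentrations gave kel, Vd, Cl and T½. Cmax and Tmax were read from the curve, and ka from a one-compartment fit.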

[8] = Solubility for intravenous administration; format: physicochemical; conditions: at concentrations required for IV administration of the test dose
[9] = system: adult Sprague Dawley male rats; test: Single dose study; format: in vivo, rat; conditions: single oral 500 mg/kg; 2, 4, 8 or 14 days post-dosing
Method in brief: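 Satellite rats given vehicle or a single 500 mg/kg oral dose were euthanized (pentobarbital 200 mg/kg ip) at 2, 4, 8 and 14 days. Brain, kidney, liver, adrenal, testes, stomach, intestines, duodenum, pancreas, heart, lungs, spleen, thymus and rib were sectioned at 5 μm and H&E stained, n=3. A board-certified veterinary pathologist examined them unblinded by light microscopy.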

[10] = Day 2 after single oral 500 mg/kg
[11] = Day 4 after single oral 500 mg/kg
[12] = Day 8 after single oral 500 mg/kg
[13] = Day 14 after single oral 500 mg/kg

CC1=CC(=O)CC(C)(C)[C@@]1(O)/C=C/C(C)=C\C(=O)O [Abscisic acid]
LANCL2 binding (LANCL2; leads to elevation of intracellular cAMP, activation of PKA): binds to LANCL2

O=C(c1cccc(-c2nc3ccccc3[nH]2)n1)N1CCN(C(=O)c2cccc(-c3nc4ccccc4[nH]3)n2)CC1 [BT-11, piperazine-1,4-diylbis((6-(1H-benzo[d]imidazo-2-y)pyridin-2-yl)methanone)]
blood concentration, individual samples ([1]; 2 hr after 500 mg/kg oral): 32 ng/mL and 3.1 ng/mL and 13 ng/mL | blood concentration, individual samples ([1]; 4 hr after 500 mg/kg oral): 17 ng/mL and 15 ng/mL and 6.7 ng/mL | blood concentration, individual samples ([1]; 22 hr after 500 mg/kg oral): 3.0 ng/mL and 9.6 ng/mL and 3.3 ng/mL | tBILI, mean plasma [2, 10]: 0.20^a mg/dL | ALT, mean plasma [2, 10]: 126^a IU/L | AST, mean plasma [2, 10]: 269^a IU/L | ALP, mean plasma [2, 10]: 376^a IU/L | tBILI, mean plasma [2, 11]: 0.23^a mg/dL | ALT, mean plasma [2, 11]: 52^a IU/L | AST, mean plasma [2, 11]: 106^a IU/L | ALP, mean plasma [2, 11]: 294^a IU/L | tBILI, mean plasma [2, 12]: 0.13 ^a mg/dL | ALT, mean plasma [2, 12]: 53^a IU/L | AST, mean plasma [2, 12]: 80^a IU/L | ALP, mean plasma [2, 12]: 288 ^a IU/L | tBILI, mean plasma [2, 13]: 0.10^a mg/dL | ALT, mean plasma [2, 13]: 41^a IU/L | AST, mean plasma [2, 13]: 67^a IU/L | ALP, mean plasma [2, 13]: 265^a IU/L | inflammatory F4/80+ CD11b+ macrophages and effector Th1 cells in the gut mucosa (mouse models of colitis; 3 mouse models of colitis): decreased numbers | lowest dose with therapeutic efficacy (mouse models of colitis; 3 validated mouse models of colitis): 8 mg/kg/day | Th1 cells and Th17 cells in the spleen and MLN (mouse models of colitis; mouse colitis): decreased the levels | colonic expression of IL-10 and LANCL2 (mouse models of colitis; oral, dose-dependent): up-regulated | colonic expression of TNFα (mouse models of colitis; oral, dose-dependent): down-regulated | reduction in gut inflammation (mouse models of colitis; oral, mice, 3 mouse models of colitis/IBD): 90% | lowest (minimal) efficacious dose (mouse models of colitis; oral, mice): 8 mg/kg | reduction of colonic lesions (mouse models of colitis; oral, mice, doses 80 mg/kg and as low as 8 mg/kg): 4 X | histopathologic evidence of toxic injury [3]: no histopathologic evidence of toxic injury | FOB quantal endpoints, treated vs control ([4]; 80 mg/kg/day oral for 14 days): No quantal differences | behavioral evidence of detrimental effects ([4]; 80 mg/kg/day oral, 2 weeks of treatment and 1 week post-dosing): No behavioral evidence of detrimental effects | weight and hind grip, treated vs control ([4]; 14 daily oral doses of 80 mg/kg, to day 21): no significant differences | O_REAR (rears during observation period), least squares means (95% confidence interval) ([4]; Study day 3, control 29.17, P=0.4916): 27.23 (13.90-40.57) | O_REAR (rears during observation period), least squares means (95% confidence interval) ([4]; Study day 7, control 27.97, P=0.1985): 24.33 (11.00-37.67) | O_REAR (rears during observation period), least squares means (95% confidence interval) ([4]; Study day 14, control 30.27, P=0.0273): 23.93 (10.60-37.27) | tolerability ([4]; oral, 14 days at 80 mg/kg (cumulative dose 1,120 mg/kg)): well-tolerated | weight difference vs control ([5]; 14 days after single 500 mg/kg bolus dose): < 4% | hind grip strength, least squares mean ([5]; day 1 after single oral 500 mg/kg, control 0.46, p=0.0272): 0.40 | weight, least squares mean ([5]; day 14 after single oral 500 mg/kg, control 264.46, p=0.0006): 254.71 | FOB quantal endpoints, treated vs control ([5]; single oral 500 mg/kg): no differences | behavioral evidence of detrimental effects ([5]; single oral 500 mg/kg, 2 weeks observation): No obvious behavioral evidence of detrimental effects | FOB categorical endpoints, treated vs control ([5]; single oral 500 mg/kg, time points beyond baseline): did not differ | tolerability ([5]; single oral bolus of 500 mg/kg): well-tolerated | clinical pathological examination of blood samples, control vs test [6]: did not reveal any clinical or statistical differences | time to steady state (97% level) after repeated dosing ([7]; 5 × T ½, assuming single-compartment, dose-independent pharmacokinetics): approximately 15 hr | Geometric mean of plasma concentration (95% lower and upper confidence limits) ([7]; 0.5 hr after 80 mg/kg oral): 14.60 (2.94; 72.53) ng/ml | Plasma concentration, Median (minimum; maximum) ([7]; 0.5 hr after 80 mg/kg oral): 12.18 (8.55; 29.89) ng/ml | Geometric mean of plasma concentration (95% lower and upper confidence limits) ([7]; 1 hr after 80 mg/kg oral): 23.99 (4.66; 123.40) ng/ml | Plasma concentration, Median (minimum; maximum) ([7]; 1 hr after 80 mg/kg oral): 20.95 (13.42; 49.11) ng/ml | Geometric mean of plasma concentration (95% lower and upper confidence limits) ([7]; 2 hr after 80 mg/kg oral): 19.65 (4.28; 90.23) ng/ml | Plasma concentration, Median (minimum; maximum) ([7]; 2 hr after 80 mg/kg oral): 16.88 (11.65; 38.62) ng/ml | Geometric mean of plasma concentration (95% lower and upper confidence limits) ([7]; 4 hr after 80 mg/kg oral): 8.24 (1.89; 35.94) ng/ml | Plasma concentration, Median (minimum; maximum) ([7]; 4 hr after 80 mg/kg oral): 11.07 (4.16; 12.14) ng/ml | Geometric mean of plasma concentration (95% lower and upper confidence limits) ([7]; 8 hr after 80 mg/kg oral): 5.24 (2.16; 12.73) ng/ml | Plasma concentration, Median (minimum; maximum) ([7]; 8 hr after 80 mg/kg oral): 4.33 (4.20; 7.91) ng/ml | Geometric mean of plasma concentration (95% lower and upper confidence limits) ([7]; 12 hr after 80 mg/kg oral): 1.84 (1.39; 2.45) ng/ml | Plasma concentration, Median (minimum; maximum) ([7]; 12 hr after 80 mg/kg oral): 1.83 (1.65; 2.07) ng/ml | Geometric mean of plasma concentration (95% lower and upper confidence limits) ([7]; 16 hr after 80 mg/kg oral): 2.31 (0.12; 44.19) ng/ml | Plasma concentration, Median (minimum; maximum) ([7]; 16 hr after 80 mg/kg oral): 1.40 (0.99; 8.98) ng/ml | Geometric mean of plasma concentration (95% lower and upper confidence limits) ([7]; 20 hr after 80 mg/kg oral): 1.06 (0.29; 3.90) ng/ml | Plasma concentration, Median (minimum; maximum) ([7]; 20 hr after 80 mg/kg oral): 1.39 (0.58; 1.49) ng/ml | Geometric mean of plasma concentration (95% lower and upper confidence limits) ([7]; 24 hr after 80 mg/kg oral): 0.95 (0.04; 21.25) ng/ml | Plasma concentration, Median (minimum; maximum) ([7]; 24 hr after 80 mg/kg oral): 1.01 (0.26; 3.22) ng/ml | Geometric mean of plasma concentration (95% lower and upper confidence limits) ([7]; 48 hr after 80 mg/kg oral): 1.57 (0.47; 5.31) ng/ml | Plasma concentration, Median (minimum; maximum) ([7]; 48 hr after 80 mg/kg oral): 1.90 (0.90; 2.27) ng/ml | Cmax (maximal concentration) ([7]; single 80 mg/kg oral, estimated from graph of median plasma concentrations): 21 ng/mL | Half-life (T ½) ([7]; single 80 mg/kg oral, median values 0.5-8 hr, 80 mg/kg): 3 h | solubility [8]: too insoluble to administer by the intravenous route; also recorded: relatively insoluble; also recorded: insufficiently soluble to be given IV | LANCL2 binding (LANCL2): binds LANCL2 | histopathologic comparison, vehicle control vs BT-11-exposed [9]: No significant differences

O=C(Nc1cccc(-c2nc3ccccc3[nH]2)c1)c1ccc(C(=O)Nc2cccc(-c3nc4ccccc4[nH]3)c2)cc1 [CID247228, N^1,N^4-bis(3-(1H-benzo[d]imidazo-2-yl)phenyl)terephthalamide, reference compound]
anti-inflammatory activity in mice with colitis (mouse models of colitis; oral): potent oral anti-inflammatory therapeutic | LANCL2 binding (LANCL2): ligand of LANCL2
